# MEKK2 mut-MEK5 = signal of MEK5 binding to mutant human MEKK2 PB1 domain; percent response, % at 10 µM; 0.35% of 290,000 active; bead flow cytometry, Alexa488-MEK5 binding to MEKK2 mutant; in the data active = percent response above about 24%, passing the limit was not always enough
# ABCG2 block = inhibitors of human ABCG2 transporter, ABCB1 counter-screen | Q9UNQ0 | IgMXP3 cells, JC-1 efflux, flow cytometry | inhibition, % at 6.6 µM | 0.1% of 190,000 active | AID 1325;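 active = inhibition above 80%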;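 also: 0% = DMSO and 100% = nicardipine control wells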
# Target sequence (Q9UNQ0 whole entry, looked up): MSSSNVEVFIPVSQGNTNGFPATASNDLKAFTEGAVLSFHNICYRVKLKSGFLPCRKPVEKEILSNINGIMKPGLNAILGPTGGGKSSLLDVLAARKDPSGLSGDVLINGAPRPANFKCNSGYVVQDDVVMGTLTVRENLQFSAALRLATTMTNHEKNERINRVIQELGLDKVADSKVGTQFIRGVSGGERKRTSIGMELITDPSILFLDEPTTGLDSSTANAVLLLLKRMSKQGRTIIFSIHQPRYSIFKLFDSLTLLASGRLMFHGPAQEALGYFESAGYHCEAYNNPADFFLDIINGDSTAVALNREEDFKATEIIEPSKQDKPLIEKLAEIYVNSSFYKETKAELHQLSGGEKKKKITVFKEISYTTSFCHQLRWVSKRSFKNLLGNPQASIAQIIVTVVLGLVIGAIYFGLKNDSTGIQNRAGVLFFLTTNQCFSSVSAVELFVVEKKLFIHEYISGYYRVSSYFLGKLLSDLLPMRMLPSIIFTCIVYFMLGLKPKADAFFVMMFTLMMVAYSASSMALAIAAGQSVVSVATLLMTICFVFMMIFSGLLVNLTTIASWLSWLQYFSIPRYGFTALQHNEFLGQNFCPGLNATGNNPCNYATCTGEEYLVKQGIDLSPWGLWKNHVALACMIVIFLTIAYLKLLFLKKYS
#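 test system = two drug-resistant human cell lines, ABCG2 and ABCB1 | amount = 3 million cells/mL final, two lines in 1:1 ratio | reagent = JC-1 transporter substrate | doses = one concentration, 6.6 µM final | incubation = 10 min at 25 °C | signal = flow cytometric JC-1 green MFI at 530 nm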
# ABCB1 block = blocks JC-1 efflux by human ABCB1 transporter; P08183; CCRF-Adr cells, flow cytometry; inhibition, % at 6.6 µM; 0.067% of 190,000 active; AID 1326; in the data active = inhibition above about 40%;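 also: 0% = vehicle and 100% = reference inhibitor; higher value means more JC-1 retained so stronger ABCB1 efflux block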
# MEKK2wt PB1 HTS = raises or lowers MEK5 binding to wildtype human MEKK2 PB1 domain. binding response (% of control), % at 10 µM. bead flow cytometry, Alexa488-MEK5 binding to MEKK2 WT; actives lie on both sides. 1.1% of 290,000 active. Q9Y2U5; in the data active = binding response below about 67% or above about 130%
# MEKK3 PB1 HTS = MEKK3-MEK5 PB1 interaction, increase or decrease; AID 1529; bead-based flow cytometry, Alexa488-MEK5 binding to MEKK3; actives lie on both sides; 0 = blocked by unlabeled MEK5, 100 = vehicle; Q99759; binding response (% of control), % at 10 µM; 1.4% of 290,000 active;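 active = binding response more than 3 SD above or below the average of its plate-row segment, actives on both sides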;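 also: Alexa488 bead fluorescence after subtracting the streptavidin-only scavenger bead signal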
# Efflux pump mplx = antifungal efflux pump inhibition, Nile Red retention | S. cerevisiae Candida pump triplex | inhibition, % at 10 µM | 0.44% of 330,000 active | AID 485275;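 active = plate passing quality check with inhibition over a set limit, or well fluorescence over plate mean plus 4 SD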;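 also: Nile Red retained in pooled yeast measured as flow cytometry median fluorescence; 0% = buffer negative control and 100% = Enniatin B positive control; higher means more Nile Red kept so more efflux inhibition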
# MEKK2wt confirm = raises or lowers MEK5 binding to wildtype human MEKK2, retest. shares compounds with MEKK3 PB1 HTS. bead flow cytometry, Alexa488-MEK5 binding to MEKK2 WT; actives lie on both sides. binding response (% of control), % at 10 µM. AID 1892. 2.4% of 5,900 active; in the data active = binding response below about 16% or above about 210%; inactive = in between
# MEKK2mut confirm = signal of MEK5 binding to mutant human MEKK2, retest | 2% of 5,900 active | percent response, % at 10 µM | shares compounds with MEKK3 PB1 HTS | bead flow cytometry, Alexa488-MEK5 binding to MEKK2 mutant; in the data active = percent response mostly above about 71%, no sharp cut-off; inactive = mostly below about 38%;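 also: higher means compound restores mutant binding toward wildtype level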
# MEKK3-MEK5 inh = MEKK3-MEK5 PB1 inhibition, single concentration confirmation. shares compounds with MEKK3 PB1 HTS. bead flow cytometry, Alexa488-MEK5 binding to MEKK3; hits give low values. binding response (% of control), % at 10 µM. 1.8% of 5,900 active. AID 1894;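 active = binding response below 72% of control, or above a set upper limit, though filed actives all read lower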;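 also: 100% = DMSO only wells and 0% = binding blocked by excess unlabeled MEK5; lower values mean stronger disruption of MEK5 binding to MEKK3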
# * = called active by the depositor; . = not tested or not shown; [ ] = remark or other dose. In the library only some 2.5% were active in any assay of this set; here they are far more common.
SMILES,MEKK2 mut-MEK5,ABCG2 block,ABCB1 block,MEKK2wt PB1 HTS,MEKK3 PB1 HTS,Efflux pump mplx,MEKK2wt confirm,MEKK2mut confirm,MEKK3-MEK5 inh
Cc1ccc(OCC(=O)NC2CCCc3ccccc32)c(C)c1 (centres undefined),-3.0,20.4,1.6,95.0,92.0,-0.2,.,.,.
Cc1cc(-c2nnc3n2N=C(c2ccc(-c4ccccc4)cc2)CS3)n[nH]1,-3.0,4.6,1.0,88.0,100.0,0.3,.,.,.
O=C(Nc1cccc(Cl)c1)Nc1cc(S(=O)(=O)N2CCCCC2)ccc1Cl,78.0*,33.0,7.5,131.0,102.0,0.1,124.0,1.0,103.0
CCOCCCNC(=O)C(NC(=O)c1ccc2c(c1)OCO2)c1ccccc1 (centres undefined),-14.0,3.3,0.2,54.0,43.0*[inhibitor],0.0,105.0,2.0,105.0
N#Cc1nc(-c2cccs2)oc1NCCN1CCOCC1,.,2.9,0.7,.,.,-0.2,.,.,.
CCCNC(=O)c1ccc2nc(-c3ccccc3)c(-c3ccccc3)nc2c1,8.0,-1.1,-1.7,104.0,106.0,0.0,.,.,.
COC(=O)c1sc(NC(=O)COc2ccc(OC)cc2)nc1C,13.0,.,.,102.0,105.0,-0.2,.,.,.
O=C(NCCCN1CCOCC1)c1ccco1,5.0,0.3,0.1,102.0,100.0,0.1,.,.,.
CCN1CCCC1CNc1ncnc2c1[nH]c1ccc(Cl)cc12 (centres undefined),35.0*,-0.8,0.1,125.0,101.0,-0.2,119.0,4.0,90.0
COc1ccccc1/C=C/C(=O)OCCN1C(=O)c2ccccc2C1=O,1.0,.,.,102.0,101.0,-0.1,.,.,.
CN1CCN(/N=C/c2ccc(N(c3ccccc3)c3ccccc3)cc2)CC1,16.0,1.2,0.6,153.0*,106.0,0.1,151.0,34.0,98.0
CN(C)CCN(C)Cc1ccccc1Sc1cccc2ccccc12,3.0,2.6,0.7,132.0,112.0,0.1,.,.,.
COc1ccc(-c2csc(Nc3ccc(C)cn3)n2)cc1OC,8.0,0.5,-0.2,142.0,143.0*,-0.1,111.0,1.0,101.0
CCOCCCNC(=O)/C(C#N)=C/c1ccc(C)o1,2.0,2.1,0.2,103.0,102.0,0.0,.,.,.
Cc1cc(C)n(CCc2nc(-c3ccc(F)cc3)cs2)n1,2.0,14.3,0.4,104.0,106.0,0.1,.,.,.
Cc1nnc(SCC(=O)NC23CC4CC(CC(C4)C2)C3)s1,-1.0,2.7,0.6,98.0,101.0,0.0,.,.,.
COc1ccccc1NC(=O)C(=O)N/N=C/c1ccc([N+](=O)[O-])s1,-21.0,2.8,0.4,60.0*[inhibitor],63.0*[inhibitor],.,120.0,10.0,103.0
COc1ccc2[nH]cc(CCNC(C)=O)c2c1,44.0*,.,.,106.0,108.0,0.1,100.0,-1.0,102.0
CCCc1c(C(=O)N/N=C/c2ccco2)nnn1-c1nonc1N,-1.0,.,.,95.0,98.0,-0.1,.,.,.
CCCn1c(N2CCN(C(=O)Nc3ccccc3)CC2)nc2ccccc21,-9.0,6.6,1.0,85.0,90.0,0.0,.,.,.
O=C(/C=C/c1ccc(F)cc1)NCCCN1CCN(CCCNC(=O)/C=C/c2ccc(F)cc2)CC1,5.0,4.2,0.2,146.0*,111.0,-0.1,196.0,67.0,111.0
CSC(=NC#N)N1CCN(C(=NC#N)SC)CC1,-60.0,-1.0,-0.5,1.0*[inhibitor],2.0*[inhibitor],0.1,98.0,-6.0,99.0
Cc1ccccc1Nc1nnc(SCc2cc(=O)n3ccsc3n2)s1,6.0,3.6,0.9,104.0,103.0,-0.1,.,.,.
Cc1ccc(-n2ncc(C(=O)Nc3cc(Cl)cc(Cl)c3)c2C2CCNCC2)cc1C,58.0*,11.8,1.1,216.0*,106.0,.,143.0,-7.0,94.0
Cc1n[nH]c(C)c1N1C(=O)c2cccc3c(N4CCCCCC4)ccc(c23)C1=O,40.0*,12.0,2.4,67.0*[inhibitor],113.0,0.3,91.0,-7.0,96.0
SMILES,MEKK2 mut-MEK5,ABCG2 block,ABCB1 block,MEKK2wt PB1 HTS,MEKK3 PB1 HTS,Efflux pump mplx,MEKK2wt confirm,MEKK2mut confirm,MEKK3-MEK5 inh
CCCCC(=O)OCC(=O)Nc1ccc(C)c(F)c1,-11.0,-0.3,0.1,88.0,95.0,-0.1,.,.,.
Cc1ccc(-n2cc(CN(C)CCc3cn[nH]c3)c(-c3cccc(C)c3)n2)cc1,47.0,1.4,1.4,158.0*,100.0,-0.2,119.0,8.0,107.0
CCOc1ccc(NC(=O)CC2C(=O)N(c3ccc(OC)cc3)C(=S)N2Cc2ccccn2)cc1 (centres undefined),-7.0,0.8,0.3,93.0,96.0,0.1,.,.,.
COC(=O)c1ccc(CNC(=O)COC(=O)C23CC4CC(CC(C4)C2)C3)cc1,-2.0,10.4,0.8,93.0,75.0*[inhibitor],-0.1,99.0,-1.0,105.0
COc1ccc(C(C)=O)cc1CSc1nc2ccccc2c(=O)n1-c1ccccc1,9.0,5.1,4.1,105.0,97.0,0.3,.,.,.
COc1ccc(/C=C(/NC(=O)c2ccccc2)C(=O)N/N=C/c2ccncc2)cc1,-15.0,16.8,2.3,2.0*[inhibitor],2.0*[inhibitor],-0.2,102.0,3.0,102.0
CCOC(=O)c1ccccc1NC(=O)COC(=O)CC1CCCCC1,6.0,.,.,103.0,104.0,0.1,.,.,.
O=C(NCc1ccccc1Cl)C1CCN(C(=O)c2ccco2)CC1,2.0,.,.,99.0,102.0,0.2,.,.,.
CC(=O)Nc1cccc(C(=O)Oc2cccc(C)c2)c1O,-29.0,1.3,0.2,16.0*[inhibitor],9.0*[inhibitor],0.0,110.0,1.0,105.0
CCOC(=O)C1=NN(c2ccccc2)C2C(=O)N(c3ccccc3OC)C(=O)C12 (centres undefined),0.0,.,.,94.0,101.0,-0.1,.,.,.
Cc1cc(-c2csc(N)n2)c(C)n1-c1ccc(Cl)c(Cl)c1,1.0,2.3,1.0,109.0,153.0*,0.0,101.0,-4.0,101.0
S=C1N(c2ccccc2)C(c2ccc(Cl)cc2)N2CCCN12 (centres undefined),8.0,1.9,0.5,113.0,105.0,-0.2,.,.,.
COCCNC(=O)CNC(=O)c1nn(-c2ccc(OC)c(Cl)c2)c(=O)c2ccccc12,10.0,8.2,5.5,135.0*,143.0*,-0.1,103.0,4.0,103.0
COc1ccccc1NC(=O)Cn1nnc(-c2ccccc2NC(=O)c2cc3ccccc3oc2=O)n1,-7.0,0.1,-0.1,81.0,76.0*[inhibitor],0.0,98.0,-1.0,99.0
CC(=O)/C=C\c1ccccc1OC(=O)c1cc2ccccc2oc1=O,2.0,.,.,100.0,98.0,0.1,.,.,.

# High-throughput results from PubChem BioAssay.
